2 compounds from PMC11413667 (Acta Pharmaceutica Sinica. B, 2024) can be followed below.

For data set [1], the system named is 4T1 cells. Kind of data set: Annexin V-FITC/PI flow cytometry. It is filed as cell-based, mouse. The following applies: upon light. An outline of the steps:
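Mouse 4T1 cells, grown in DMEM with 10% FBS and 1% pen-strep at 37 °C, 5% CO2, were exposed to test compound at one fixed concentration for 6 h in the dark. Cells were then irradiated (638 nm, 29.8 mW/cm2, 15 min) or left unirradiated, and stained with Annexin V-FITC and PI for 15 min. Apoptotic and necrotic fractions were read by flow cytometry.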
(In general: A flow cytometer gives signals particle by particle.)

Data set [2] concerns 4T1 tumor. The note with it: i.v., PT 20 mg/kg, PTI 25 mg/kg, 0.5-12 h.
In data set [3] the test system is 4T1 cells. As to the kind of experiment: MTT cytotoxicity. The note with it: increasing dosage, n = 4. It is filed as cell-based, mouse. Summed up:
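4T1 cells, cultured in DMEM with 10% FBS and 1% pen-strep at 37 °C, 5% CO2, were seeded overnight until adherent. They were then exposed to a concentration series of test compound. Light groups received 638 nm, 29.8 mW/cm2 for 12 min. Viability was measured by standard MTT relative to untreated cells, n = 4, mean ± SD.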

Take Palmitic-K(PpIX)-HAIYPRH [PT]: in data set [1], the “Cells in apoptosis or necrosis state” value is reported as “less than a quarter”. Also, the “Tumor accumulation (fluorescence imaging)” value in data set [2] was “weaker tumor accumulation than PTI”. Consider `O=C1[C@H](Cc2ccc(O)cc2)N2C(=O)CCN(C(=O)NCc3ccccc3)[C@H]2CN1Cc1cccc2ccccc12` [ICG-001], for which the “Cytotoxicity (MTT), ICG-001 alone” value in data set [3] was “could hardly retard the cell expansion”.
